Bioassay records (PubChem)
Insulin prom up: MIN6 insulin promoter up-regulation | MIN6 insulin promoter-GFP reporter, high-content imaging; stronger effect = higher value | z-score at 5 µM | 190,000 tested, 0.3% active | AID 1625;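 active means z-score above 3 at 5 µM with at least 500 cells counted in the well; inconclusive means wells under 500 cells, flagged as cytotoxic or low count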
RBBP9 inh: inhibitors of human serine hydrolase RBBP9; recombinant RBBP9, FP-Rh probe fluorescence polarization; O75884; inhibition, % at 7.94 µM; 220,000 tested, 0.2% active;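 active means inhibition above the campaign mean of all tested compounds plus 3 SD, cut at about 14% in these data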
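System: RBBP9 protein / Buffer or medium: Tris/NaCl buffer pH 8.0 with 0.1% Pluronic / Probe or stimulus: Serine-hydrolase probe FP-Rh, 375 nM pre-mixing / Dosing: 7.94 µM single dose, 0.794% DMSO / Times: enzyme-compound preincubation 30 min, then probe labeling 45 min, 25 °C / Technique: fluorescence polarization (mP), excitation 525 nm, emission 598 nm / Replication: singlicate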
PKD1 kinase inh: PKD1 (human) kinase inhibition | Q15139 | 200,000 tested, 0.056% active | PKD1 kinase fluorescence polarization assay | inhibition, % (no concentration beside the values); in the data active means inhibition above about 50%
Target sequence (Q15139 whole entry, looked up): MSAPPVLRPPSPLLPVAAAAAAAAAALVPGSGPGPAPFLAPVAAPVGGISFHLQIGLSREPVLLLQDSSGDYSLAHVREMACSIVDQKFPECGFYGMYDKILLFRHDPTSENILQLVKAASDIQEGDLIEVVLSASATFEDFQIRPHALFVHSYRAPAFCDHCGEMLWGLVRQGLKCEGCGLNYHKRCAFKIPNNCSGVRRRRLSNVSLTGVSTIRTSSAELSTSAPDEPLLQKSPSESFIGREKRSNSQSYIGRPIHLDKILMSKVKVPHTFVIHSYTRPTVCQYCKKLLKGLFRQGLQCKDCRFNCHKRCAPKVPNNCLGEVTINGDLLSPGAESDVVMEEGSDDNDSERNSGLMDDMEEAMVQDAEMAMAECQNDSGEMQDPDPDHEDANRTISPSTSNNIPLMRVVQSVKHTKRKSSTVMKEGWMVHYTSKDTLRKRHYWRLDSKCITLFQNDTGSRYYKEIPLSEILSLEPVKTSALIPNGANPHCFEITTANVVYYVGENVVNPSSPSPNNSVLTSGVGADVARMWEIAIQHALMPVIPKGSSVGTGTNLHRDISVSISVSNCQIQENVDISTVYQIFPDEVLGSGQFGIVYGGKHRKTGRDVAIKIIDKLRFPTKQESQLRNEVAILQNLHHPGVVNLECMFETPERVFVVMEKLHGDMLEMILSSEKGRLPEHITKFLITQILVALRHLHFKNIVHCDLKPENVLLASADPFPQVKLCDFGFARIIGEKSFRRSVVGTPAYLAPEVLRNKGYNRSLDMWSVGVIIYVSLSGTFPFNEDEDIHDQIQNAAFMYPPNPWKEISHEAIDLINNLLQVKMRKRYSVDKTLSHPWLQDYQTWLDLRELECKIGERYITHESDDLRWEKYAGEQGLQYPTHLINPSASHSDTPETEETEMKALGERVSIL
INS promoter inh: TRM-6 insulin promoter activity inhibition; TRM-6 cells (human fetal islet line), insulin promoter-eGFP reporter, imaging; reporter expression induced with tamoxifen; 130,000 tested, 0.9% active; inhibition, % at 2 µM; AID 1273;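 active means inhibition above the mean plus 3 SD, with well images judged a real hit on visual review, cut at about 60% in these data, passing the limit was not always enough; inconclusive means inhibition over the cutoff but images rejected on review; inactive means inhibition not above the cutoff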
Autophagy HCS: modulators of autophagy | calls only at 10 µM (by protocol) | 190,000 tested, 0.98% active | MEF GFP-LC3 puncta imaging; test concentration mostly 10 µM;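 active means percentage of spot-positive cells more than 3 SD above its plate mean, without a fluorescence outlier flag or 80% toxicity; inconclusive means no clear call, values can overlap the other calls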
Arbovirus anti: arbovirus infection inhibition | inhibition, % at 10 µM | arbovirus infection cell-based antiviral screen | 200,000 tested, 0.37% active; in the data active means inhibition above about 30%
Hits are given with their value; n = inactive; u = inconclusive; x = not tested or not shown; + = active, no number. Hits are enriched below; roughly 2.1% of the tested compounds scored in any of these assays.

SMILES	Insulin prom up	RBBP9 inh	PKD1 kinase inh	INS promoter inh	Autophagy HCS	Arbovirus anti
CCOc1ccc(/C=C/C(O)=C2/C(=O)NC3(C)CC2c2ccccc2O3)cc1OC (stereo not given)	n	n	n	n	+	n
CCc1ccccc1NC(=S)N(CCN1CCOCC1)Cc1ccccc1F	n	n	n	x	n	n
OCCNc1nc(Nc2ccccc2)nc2ccccc12	u	n	n	n	n	34
CCS(=O)(=O)n1nc(-c2ccco2)nc1SC	n	n	n	n	n	n
Cn1cccc1Cc1nnc(SCC(=O)Nc2ccccc2F)n1CCc1ccccc1	n	n	n	x	x	n
CCCCN(CC)S(=O)(=O)c1ccc(C(=O)N(CCCN(C)C)c2nc3cc(C)cc(C)c3s2)cc1	n	n	n	n	+	n
c1ccc2nc(N3CCOCC3)cnc2c1	n	n	n	n	n	n
Cc1cc(C)c2nc(NNC(=O)c3cc(-c4cccs4)nc4ccccc34)sc2c1	3.7	n	n	u	n	n
COc1ccc(NC(C)=O)cc1C	n	n	n	71	n	n
COCCCNC(=S)N1CCN(Cc2ccc3c(c2)OCO3)CC1	n	n	n	x	n	n
CCOC(=O)C1=C(O)/C(=C/c2cn(CC(=O)NCC3CCCO3)c3ccccc23)SC1=Nc1ccc(C)cc1 (stereo not given)	x	n	n	n	+	x
COc1ccc(-n2c(Cc3cccn3C)nnc2SCC(=O)NCc2ccc(F)cc2)cc1	n	n	n	x	n	n
CCc1nnc(NC(=O)CSc2nnc(Cc3ccccc3)n2-c2ccccc2)s1	n	n	n	82	n	n
CCN(CC)CCn1c2ccccc2c2cnc(N)c(C#N)c21	n	n	n	n	+	n
COc1ccc2cc(C(=O)NCC(=O)O)sc(=O)c2c1OC	n	n	n	n	n	n
CC1CCN(c2nc3c(c(=O)n(C)c(=O)n3C)n2CCSc2nc3ccccc3s2)CC1	n	n	n	n	n	n
COc1ccccc1/C=C/C=C1N=C(/C=C/c2ccc(Cl)cc2)OC/1=O	n	n	n	n	n	35
CCOc1ccc(C(=O)Nc2cc(NC(=O)c3ccc(OCC)c(Cl)c3)cc(C(=O)O)c2)cc1Cl	n	n	n	n	n	87.9
COc1ccc(C2=NOC(C(=O)Nc3cccnc3Cl)C2)cc1 (stereo not given)	n	n	n	x	+	n
COc1ccc(Nc2nc(-c3cccc([N+](=O)[O-])c3)nc3ccccc23)c(OC)c1	n	n	n	x	n	n
Cn1nnnc1SCc1ccc(C(=O)Nc2ccc(Br)cc2)cc1	x	n	n	n	n	n
O=C(CCC(=O)c1cccs1)NCc1ccc(Cl)cc1	n	n	n	70	n	n
CC1=C(C(=O)Nc2ccc(Br)cc2)C(c2ccco2)NC(=O)N1 (stereo not given)	n	n	n	68	n	n
O=C(CSc1cc(Cl)ccc1Cl)NCC1CCCO1 (stereo not given)	n	n	n	x	n	n
N#CC1=C(N)C(C#N)(C#N)[C@H](c2ccoc2)[C@H]2CN(Cc3ccccc3)CC=C12	x	n	n	n	+	n
SMILES	Insulin prom up	RBBP9 inh	PKD1 kinase inh	INS promoter inh	Autophagy HCS	Arbovirus anti
CCOc1ccccc1NC(=O)c1cccc(NC(=O)c2ccco2)c1	n	n	n	n	+	n
Cc1ccccc1-c1nnc(-c2ccc(Cl)cc2)o1	3.5	n	n	n	n	n
COc1cc(NC(=O)CN(C)Cc2ccc(OC(F)F)cc2)c(C)cc1[N+](=O)[O-]	n	n	n	x	n	n
Cc1nc([N+](=O)[O-])cn1CC(O)c1ccc(Cl)cc1 (stereo not given)	n	n	x	x	x	x
Fc1ccccc1CSc1nc2ccccc2[nH]1	n	n	n	74.3	n	n
O=C(O)c1cc2cc(OCc3ccccc3)ccc2[nH]1	n	n	n	x	n	n
c1ccc(CCNc2nc3ccccc3n3nnnc23)cc1	n	n	n	n	+	n
COc1c(Cl)cc(C(=O)Nc2ccccc2C(=O)O)cc1Cl	n	n	n	n	n	62
Cc1sc2nc(C(C)C)nc(SCC(=O)N3c4ccccc4CC3C)c2c1C (stereo not given)	n	n	n	n	+	n
Fc1ccc(C2NCCn3cccc32)cc1 (stereo not given)	3.9	n	n	n	n	n
Cn1c(=O)n(CC(=O)O)c(=O)c2c1nc1n2CCS1	n	n	n	n	n	n
CSc1cc(/C=N/O)c(SC)s1	n	n	n	x	n	n
CC[n+]1c(/C=C/C=C/N(C(C)=O)c2ccccc2)sc2ccccc21	u	n	n	n	+	n
O=C(CSc1ccc(-c2ccccc2)nn1)c1cccs1	n	n	n	x	+	n
Cc1ccc(C)c(N2CCN(C(=O)Cc3ccc(-n4c(=O)[nH]c5ccsc5c4=O)cc3)CC2)c1	n	n	n	n	n	36
COc1ccccc1C(=O)NNC(=O)c1nn(Cc2ccccc2)c(=O)c2ccccc12	n	n	n	80.5	n	n
Cc1ccccc1-n1nnnc1SCC(=O)NCC1CCCO1 (stereo not given)	n	n	n	x	+	n
COc1ccc(NC(=S)NC(NC(=O)c2cccc(Cl)c2)C(Cl)(Cl)Cl)c([N+](=O)[O-])c1 (stereo not given)	x	n	n	n	+	n
OCC1(Cc2cccc(F)c2)CCN(Cc2ccc3cccc(F)c3n2)CC1	x	n	n	x	+	n
COC(=O)c1cccc(NC(=O)CC2NCCNC2=O)c1 (stereo not given)	n	n	x	x	x	x
CC(C)c1ccc(NC(=O)c2ccc(NS(C)(=O)=O)cc2)cc1	n	n	n	x	+	n
Cc1cccc(-c2noc(CCC(=O)Nc3ccccc3)n2)c1	n	n	n	n	n	n
CN(C)CC(=O)N1c2ccccc2Sc2ccc(Cl)cc21	n	n	n	x	n	n
CCOC(=O)CSc1ccc2ccccc2n1	n	n	n	x	n	n
CCO[C@@H]1OC(C(=O)NCc2nc3ccccc3[nH]2)=C[C@H](C2CC2)[C@H]1CCCO	n	n	n	x	n	n
SMILES	Insulin prom up	RBBP9 inh	PKD1 kinase inh	INS promoter inh	Autophagy HCS	Arbovirus anti
COc1ccc(OC)c(C(=O)c2ccccc2)c1	x	n	n	81.0	n	n
COC(=O)[C@H](Cc1ccccc1)NC(=O)O[C@@H]1C(=O)c2cc(OC)ccc2O[C@H]1c1ccc(OC)c(Br)c1	n	n	n	n	n	32
Cc1ccc(CN2CC(C(=O)Nc3ccc4c(C)cc(=O)oc4c3)CC2=O)cc1 (stereo not given)	n	n	n	n	n	n
CCN1CCN(c2ccc(NC(=O)c3cccc(OCc4ccccc4)c3)cc2)CC1	x	n	n	x	n	n
COc1ccc(C(=O)Nc2cccc(NC(C)=O)c2)cc1OC	n	n	n	n	n	n
COCCNC(=O)c1ccc(Cn2c(=S)[nH]c3cc4c(cc3c2=O)OCO4)cc1	n	n	n	n	n	n
COCCn1c(-c2cc(OC)c(OC)c(OC)c2)nc2oc3cc(OC)ccc3c(=O)c2c1=O	n	n	x	x	x	x
